Measurements published in ChEMBL document CHEMBL1949664, “Epiminocyclohepta[b]indole analogs as 5-HT6 antagonists” (Bioorg Med Chem Lett, 2012).
pKi: −log10 of the molar value.

Experiments:
Liver microsomes [1] = assay: (§1) Stability in human liver microsomes assessed as compound remaining after 1 hr; format: ADME, Microsome; details: microsomes, 1 h
In short: (§2)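 Human liver microsomes; percent parent compound remaining after 1 h incubation.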

Caco-2 [2] = assay: (§3) Permeability from apical to basolateral side of human Caco2 cells; format: ADME, cell-based
In short: (§4)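 Caco-2 monolayers; apical-to-basolateral flux reported as ×10^-6 cm/s.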

Liver microsomes [3] = assay: (§5) Stability in rat liver microsomes assessed as compound remaining after 1 hr; format: ADME, Microsome; details: microsomes, 1 h
In short: (§6)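 Rat liver microsomes; percent parent compound remaining after 1 h incubation.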

[4] = as §1; format: ADME, Microsome; details: liver microsomes, read-out: Stability; in short: as §2
[5] = as §3; format: ADME, cell-based; details: caco-2, read-out: permeability; in short: as §4
[6] = as §5; format: ADME, Microsome; details: liver microsomes, read-out: Stability; in short: as §6
[7] = target: T1, 5-hydroxytryptamine receptor 6 (Homo sapiens, UniProt P50406); assay: Agonist activity at human 5-HT6 serotonin receptor expressed in CHO-1 cells assessed as cAMP production relative to 5-hydroxytryptamine; format: functional, cell-based; set-up: concentration or dose not given beside the values
Rattus norvegicus [8] = organism: Rattus norvegicus; assay: Ex vivo 5-HT6 serotonin receptor occupancy in Sprague-Dawley rat brain after 6 hrs using [125I][…] by autoradiography; format: functional, organism-based
In short: (§7)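 Sprague Dawley rats dosed at 10, 30 or 90 mg/kg, brains taken at 6 or 24 h. Caudate putamen sections incubated with [125I]SB258585 alone (total) or plus methiothepin (non-specific); β-imager read-out. Two determinations per animal, 5 animals per dose group; specific binding expressed relative to vehicle controls.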

[9] = target: T1, 5-hydroxytryptamine receptor 6; assay: Displacement of [3H]LSD from human 5-HT6 serotonin receptor by scintillation proximity assay
Rattus norvegicus [10] = assay: Ex vivo 5-HT6 serotonin receptor occupancy in Sprague-Dawley rat brain at 10 mg/kg after 6 hrs using [125I][…] by autoradiography; format: functional; in short: as §7
Rattus norvegicus [11] = assay: Ex vivo 5-HT6 serotonin receptor occupancy in Sprague-Dawley rat brain at 90 mg/kg after 24 hrs using [125I][…] by autoradiography; format: functional; in short: as §7
[12] = AUC (0 to infinity) in Sprague-Dawley rat at 10 mg/kg, po; format: ADME, organism-based; set-up: time infinity, dose 10 mg/kg, route oral; details: plasma
[13] = Half life in Sprague-Dawley rat at 10 mg/kg, po; format: ADME, organism-based; set-up: dose 10 mg/kg, route oral; details: in vivo
[14] = Oral bioavailability in Sprague-Dawley rat at 2 mg/kg; format: ADME, organism-based; details: in vivo
Rattus norvegicus [15] = assay: Ex vivo 5-HT6 serotonin receptor occupancy in Sprague-Dawley rat brain at 30 mg/kg after 24 hrs using [125I][…] by autoradiography; format: functional; in short: as §7
[16] = Cmax in Sprague-Dawley rat at 10 mg/kg, po; format: ADME, organism-based; set-up: dose 10 mg/kg, route oral; details: in vivo
[17] = Volume of distribution at steady state in Sprague-Dawley rat at 2 mg/kg, iv; format: ADME, organism-based; set-up: dose 2 mg/kg, route intravenous; details: in vivo, read-out: Vdss
[18] = Tmax in Sprague-Dawley rat at 10 mg/kg, po; format: ADME, organism-based; set-up: dose 10 mg/kg, route oral; details: in vivo
[19] = Cmax (0 to 6 hrs) in Sprague-Dawley rat at 30 mg/kg, po; format: ADME, organism-based; set-up: dose 30 mg/kg, route oral; details: in vivo
Rattus norvegicus [20] = assay: Ex vivo 5-HT6 serotonin receptor occupancy in Sprague-Dawley rat brain at 10 mg/kg after 24 hrs using [125I][…] by autoradiography; format: functional; in short: as §7
[21] = Ratio of drug level in brain to plasma in Sprague-Dawley rat at 10 mg/kg, po after 6 hrs; format: ADME, organism-based; set-up: dose 10 mg/kg, route oral; details: read-out: BPR
[22] = Clearance in Sprague-Dawley rat at 2 mg/kg, iv; format: ADME, organism-based; set-up: dose 2 mg/kg, route intravenous; details: in vivo
[23] = Oral bioavailability in Sprague-Dawley rat at 10 mg/kg; format: ADME, organism-based; details: in vivo
Rattus norvegicus [24] = assay: Ex vivo 5-HT6 serotonin receptor occupancy in Sprague-Dawley rat brain at 90 mg/kg after 6 hrs using [125I][…] by autoradiography; format: functional; in short: as §7
[25] = Tmax (0 to 6 hrs) in Sprague-Dawley rat at 30 mg/kg, po; format: ADME, organism-based; set-up: dose 30 mg/kg, route oral; details: in vivo
Rattus norvegicus [26] = assay: Ex vivo 5-HT6 serotonin receptor occupancy in Sprague-Dawley rat brain at 30 mg/kg after 6 hrs using [125I][…] by autoradiography; format: functional; in short: as §7
[27] = (§8) Efflux ratio of permeability from basolateral to apical side over apical to basolateral side in human Caco2 cells; format: ADME, cell-based; details: caco-2
Caco-2 [28] = assay: as §8; format: ADME, cell-based
[29] = target: T1, 5-hydroxytryptamine receptor 6; assay: Antagonist activity at human 5-HT6 serotonin receptor expressed in CHO-1 cells assessed as inhibition of 5-hydroxytryptamine-induced cAMP production; format: functional, cell-based

T1 sequence (P50406 whole entry): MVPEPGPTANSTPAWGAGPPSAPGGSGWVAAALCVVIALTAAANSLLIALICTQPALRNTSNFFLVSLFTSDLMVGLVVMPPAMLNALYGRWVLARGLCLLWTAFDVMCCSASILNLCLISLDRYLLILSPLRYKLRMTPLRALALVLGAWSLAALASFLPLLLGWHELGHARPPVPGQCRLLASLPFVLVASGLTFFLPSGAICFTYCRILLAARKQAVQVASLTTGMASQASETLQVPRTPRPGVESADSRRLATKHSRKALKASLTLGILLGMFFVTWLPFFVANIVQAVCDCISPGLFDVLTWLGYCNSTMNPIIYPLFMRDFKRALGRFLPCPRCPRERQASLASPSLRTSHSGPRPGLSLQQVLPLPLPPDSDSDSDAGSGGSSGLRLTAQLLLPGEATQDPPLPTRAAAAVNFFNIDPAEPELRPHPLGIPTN

Cn1c2c(c3cc(S(=O)(=O)c4csc5ccccc45)ccc31)C1CCC(C2)N1 (single isomer, unassigned) [listing 1 of 2 here]
Stability (Liver microsomes [1]): 78%
permeability (Caco-2 [2]): 15.7 ×10⁻⁶ cm/s
Stability (Liver microsomes [3]): 80%

Cn1c2c(c3cc(S(=O)(=O)c4ccc5[nH]ccc5c4)ccc31)C1CCC(C2)N1 (single isomer, unassigned; (+)) [listing 1 of 2 here]
Stability (Liver microsomes [1]): 99%
Stability (Liver microsomes [3]): 91%

Cn1c2c(c3cc(S(=O)(=O)c4c[nH]c5ccccc45)ccc31)C1CCC(C2)N1 (single isomer, unassigned; (+)) [listing 1 of 2 here]
Stability (Liver microsomes [1]): 86%
permeability (Caco-2 [2]): 1.05 ×10⁻⁶ cm/s
Stability (Liver microsomes [3]): 57%

Cn1c2c(c3cc(S(=O)(=O)c4ccc5[nH]ccc5c4)ccc31)C1CCC(C2)N1 (single isomer, unassigned; (-)) [listing 1 of 2 here]
remaining at 1 h [4]: 89%
Papp A→B [5]: 0.55 ×10⁻⁶ cm/s
remaining at 1 h [6]: 77%

Cn1c2c(c3cc(S(=O)(=O)c4c[nH]c5ccccc45)ccc31)C1CCC(C2)N1 (single isomer, unassigned; (-)) [listing 1 of 2 here]
Activity [7]: < 15%

Cn1c2c(c3cc(S(=O)(=O)c4cccc(C(F)(F)F)c4)ccc31)C1CCC(C2)N1 (single isomer, unassigned; (+)) [listing 1 of 2 here]
Activity (Rattus norvegicus [8]): Dose-dependent effect
Activity [7]: < 15%

O=S(=O)(c1ccccc1)c1ccc2[nH]c3c(c2c1)C1CCC(C3)N1 (racemic)
pKi [9]: 7.27

Cn1c2c(c3cc(S(=O)(=O)c4cccc(C(F)(F)F)c4)ccc31)C1CCC(C2)N1 (single isomer, unassigned; (-)) [listing 1 of 2 here]
Activity [7]: < 15%

Cn1c2c(c3cc(S(=O)(=O)c4c[nH]c5ccccc45)ccc31)C1CCC(C2)N1 (single isomer, unassigned; (+)) [listing 2 of 2 here]
Activity [7]: < 15%

Cn1c2c(c3cc(S(=O)(=O)c4ccncc4)ccc31)C1CCC(C2)N1 (racemic)
pKi [9]: < 5.00

Cn1c2c(c3cc(S(=O)(=O)c4cccc(C(F)(F)F)c4)ccc31)C1CCC(C2)N1 (single isomer, unassigned; (+)) [listing 2 of 2 here]
Activity (Rattus norvegicus [10]): 60%
Activity (Rattus norvegicus [11]): 84%
AUC(0-inf) [12]: 26700 ng·h/mL
half-life [13]: 10 h
bioavailability [14]: 91%
Activity (Rattus norvegicus [15]): 74%
Cmax [16]: 916 ng/mL
Stability (Liver microsomes [1]): 100%
permeability (Caco-2 [2]): 24.8 ×10⁻⁶ cm/s
Vd [17]: 4.7 L/kg
Tmax [18]: 4 h
Cmax [19]: 732 ng/mL
Activity (Rattus norvegicus [20]): 48%
Stability (Liver microsomes [3]): 79%
Kp at 6 h [21]: 1.3
clearance [22]: 5.7 mL/min/kg
bioavailability [23]: 91%
Activity (Rattus norvegicus [24]): 78%
Tmax [25]: 6 h
Activity (Rattus norvegicus [26]): 76%

Cn1c2c(c3cc(S(=O)(=O)c4cccc(Cl)c4)ccc31)C1CCC(C2)N1 (single isomer, unassigned; (-)) [listing 1 of 2 here]
remaining at 1 h [4]: 76%
Papp A→B [5]: 7.49 ×10⁻⁶ cm/s
remaining at 1 h [6]: 63%
efflux ratio [27]: 6

Cn1ccc(S(=O)(=O)c2ccc3c(c2)c2c(n3C)CC3CCC2N3)n1 (stereo unspecified)
pKi [9]: 6.00

Cn1c2c(c3cccc(S(=O)(=O)c4ccccc4)c31)C1CCC(C2)N1 (racemic)
pKi [9]: 6.09

Cn1c2c(c3cc(S(=O)(=O)c4csc5ccccc45)ccc31)C1CCC(C2)N1 (single isomer, unassigned; (-)) [listing 1 of 2 here]
Activity [7]: < 15%

Cn1c2c(c3cc(S(=O)(=O)c4csc5ccccc45)ccc31)C1CCC(C2)N1 (single isomer, unassigned; (-)) [listing 2 of 2 here]
Stability (Liver microsomes [1]): 52%
permeability (Caco-2 [2]): 0.24 ×10⁻⁶ cm/s
remaining at 1 h [6]: 67%

Cn1c2c(c3cc(S(=O)(=O)n4cccc4)ccc31)C1CCC(C2)N1 (racemic)
pKi [9]: 7.49

Cn1c2c(c3cc(S(=O)(=O)n4ccc5ccccc54)ccc31)C1CCC(C2)N1 (single isomer, unassigned; (-)) [listing 1 of 2 here]
remaining at 1 h [4]: 82%
Papp A→B [5]: 15 ×10⁻⁶ cm/s
remaining at 1 h [6]: 88%

Cn1c2c(c3cc(S(=O)(=O)c4ccccc4)ccc31)C1CCC(C2)N1 (single isomer, unassigned; (-))
Activity [7]: < 15%

Cn1c2c(c3cc(S(=O)(=O)c4cccc(F)c4)ccc31)C1CCC(C2)N1 (racemic)
pKi [9]: 8.39

Cn1c2c(c3cc(S(=O)(=O)c4ccccc4)ccc31)C1CCC(C2)N1 (single isomer, unassigned; (+))
Activity [7]: < 15%

Cn1c2c(c3cc(S(=O)(=O)c4ccc5[nH]ccc5c4)ccc31)C1CCC(C2)N1 (single isomer, unassigned; (+)) [listing 2 of 2 here]
Activity [7]: < 15%

Cn1c2c(c3cc(S(=O)(=O)c4cccc(Cl)c4)ccc31)C1CCC(C2)N1 (single isomer, unassigned; (+)) [listing 1 of 2 here]
Stability (Liver microsomes [1]): 93%
permeability (Caco-2 [2]): 8.55 ×10⁻⁶ cm/s
Stability (Liver microsomes [3]): 72%
Ratio (Caco-2 [28]): 4.4

Cn1c2c(c3cc(S(=O)(=O)n4ccc5ccccc54)ccc31)C1CCC(C2)N1 (single isomer, unassigned; (+)) [listing 1 of 2 here]
Activity [7]: < 15%

Cn1c2c(c3cc(S(=O)(=O)n4ccc5ccccc54)ccc31)C1CCC(C2)N1 (single isomer, unassigned; (-)) [listing 2 of 2 here]
Activity [7]: < 15%

Cn1c2c(c3cc(S(=O)(=O)c4cccc(Cl)c4)ccc31)C1CCC(C2)N1 (single isomer, unassigned; (-)) [listing 2 of 2 here]
Kb [29]: 3.5 nM
Activity [7]: < 15%

Cn1c2c(c3cc(S(=O)(=O)n4ccc5ccccc54)ccc31)C1CCC(C2)N1 (single isomer, unassigned; (+)) [listing 2 of 2 here]
Stability (Liver microsomes [1]): 96%
permeability (Caco-2 [2]): 12 ×10⁻⁶ cm/s
Cmax [19]: 41 ng/mL
Stability (Liver microsomes [3]): 86%
Tmax [25]: 6 h

Cn1c2c(c3cc(S(=O)(=O)c4ccc5[nH]ccc5c4)ccc31)C1CCC(C2)N1 (single isomer, unassigned; (-)) [listing 2 of 2 here]
Activity [7]: < 15%

Cn1c2c(c3cc(S(=O)(=O)c4c[nH]c5ccccc45)ccc31)C1CCC(C2)N1 (single isomer, unassigned; (-)) [listing 2 of 2 here]
remaining at 1 h [4]: 72%
permeability (Caco-2 [2]): 0.41 ×10⁻⁶ cm/s
Stability (Liver microsomes [3]): 34%

Cn1c2c(c3ccc(S(=O)(=O)c4ccccc4)cc31)C1CCC(C2)N1 (racemic)
pKi [9]: 6.88

Cn1c2c(c3cc(S(=O)(=O)c4cccc(Cl)c4)ccc31)C1CCC(C2)N1 (single isomer, unassigned; (+)) [listing 2 of 2 here]
Kb [29]: 4 nM
Activity [7]: < 15%

Cn1c2c(c3cc(S(=O)(=O)c4cccc(C(F)(F)F)c4)ccc31)C1CCC(C2)N1 (single isomer, unassigned; (-)) [listing 2 of 2 here]
Stability (Liver microsomes [1]): 78%
Papp A→B [5]: 16.5 ×10⁻⁶ cm/s
remaining at 1 h [6]: 65%

CCN1C2CCC1c1c(n(C)c3ccc(S(=O)(=O)c4ccccc4)cc13)C2 (racemic)
pKi [9]: 7.04

Cn1c2c(c3cc(S(=O)(=O)c4csc5ccccc45)ccc31)C1CCC(C2)N1 (single isomer, unassigned) [listing 2 of 2 here]
Activity [7]: < 15%
